This is an account of results in ChEMBL document CHEMBL3621183, “Discovery and crystallography of bicyclic arylaminoazines as potent inhibitors of HIV-1 reverse transcriptase” (Bioorg Med Chem Lett, 2015).

In general, CC50 refers to the concentration that lowers cell viability or growth by half. The EC50 is the midpoint of the concentration-response curve. Broadly, the thermodynamic solubility is solubility found after equilibrating the solid with the medium.

Molecules are shown by their SMILES. Converted amounts (≈) assume the structure as drawn.

The subject of data set [1] is MT2. In words: Cytotoxicity against human MT2 cells assessed as growth inhibition by MTT assay. In kind it is cell-based. A general note: Tetrazolium assays rely on reduction of a dye to a coloured formazan, in cell work by metabolically active cells.
Data set [2] deals with Human immunodeficiency virus 1. Kind of data set: Antiviral activity against wild type HIV1 3B infected in human MT2 cells assessed as protection against viral infection by MTT assay. In kind it is functional, organism-based. Conditions: Human immunodeficiency virus 1, 3B; call rule not given here. The method, boiled down: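 HIV-1 IIIB strain tested in MT-2 human T-cells. […] Triplicate samples at each concentration.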

Data set [3] has as its system Human immunodeficiency virus 1. Kind of data set: Antiviral activity against HIV1 3B harboring reverse transcriptase Y181C mutant infected in human MT2 cells assessed as protection against viral infection by MTT assay. In kind it is functional, organism-based. The method, boiled down:
(§1)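 MT-2 human T-cells infected with the HIV-1 IIIB strain carrying the listed RT mutation. […] Triplicate samples at each concentration. Compounds were >95% pure by HPLC.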

The test system of data set [4] is Human immunodeficiency virus 1. In words: Antiviral activity against HIV1 3B harboring reverse transcriptase K103N/Y181C double mutant infected in human MT2 cells assessed as protection against viral infection by MTT assay. In kind it is functional, organism-based. Summed up: as §1
Data set [5] in a line: Aqueous solubility of the compound in Britton-Robinson buffer at pH 6.5 at 25 degC by shake flask method. In kind it is physicochemical. The method, boiled down:
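Shake-flask method. Supernatant collected through a 0.2 μm syringe filter and quantified by UV-vis spectrophotometry.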

The mark [6] stands for this setting: Human immunodeficiency virus 1, 3B, MT2, read-out: EC50.

With `N#Cc1ccc(Nc2nccc(Nc3c(F)cc4cc(C#N)ccc4c3F)n2)cc1`, the cytotoxic concentration (CC50) in data set [1] was 4800 nM. Also, the EC50 amounted to 1.8 nM in data set [2], 6 nM in data set [3] (setting [6]) and 50 nM in data set [4] (setting [6]).
With `N#Cc1ccc(Nc2nccc(Nc3ccn4cc(C#N)cc4c3)n2)cc1`, in data set [1], the CC50 was greater than 100000 nM. Also, the figures for the EC50 in data set [2], in data set [3] (mt2) and in data set [4] (mt2) were 200 nM, “Not Active” and “Not Active”, respectively.
`Cc1c(Nc2ccnc(Nc3ccc(C#N)cc3)n2)ccc2cc(C#N)ccc12`: the CC50 in data set [1] is greater than 100000 nM. Besides, the 50% effective concentration (EC50) in data set [2] turned out to be 7 nM; in data set [3] (setting [6]) it was 8.5 nM; in data set [4] (setting [6]), 130 nM.
For `Cc1cc2cc(C#N)ccc2c(C)c1Nc1nc(Cl)nc(Nc2ccc(C#N)cc2)n1` the same measures were 7500 nM, 2.3 nM, 41 nM and 67 nM.
In the case of `N#Cc1ccc(Nc2ncnc(Nc3c(F)cn4cc(C#N)cc4c3F)n2)cc1`, the 50% cytotoxic concentration (CC50) in data set [1] was found to be 20000 nM. Besides, the EC50 in data set [2] was 2.7 nM; in data set [3] (setting [6]) it was 230 nM; in data set [4] (setting [6]) it was 2200 nM.
For `Cc1cn2cc(C#N)cc2cc1Nc1ccnc(Nc2ccc(C#N)cc2)n1`, in that order: 72000 nM, 30 nM, 510 nM and 6200 nM.
For `N#Cc1ccc(Nc2nccc(Nc3ccc4cc(C#N)ccc4c3)n2)cc1`, in that order: greater than 100000 nM, 24 nM, 170 nM and 520 nM.
For `N#Cc1ccc(Nc2ncnc(Nc3c(F)cc4cc(C#N)ccc4c3F)n2)cc1` the same measures were greater than 100000 nM, 1.2 nM, 7 nM and 65 nM.
For `N#Cc1ccc(Nc2nccc(Nc3ccc4cc(C#N)ccc4c3F)n2)cc1`, the half-maximal cytotoxic concentration (CC50) in data set [1] is 45000 nM. Moreover, the concentration for a half-maximal effect (EC50) came to 6 nM in data set [2], 70 nM in data set [3] (setting [6]) and 790 nM in data set [4] (setting [6]).
Turning to `Cc1cn2cc(C#N)cc2c(C)c1Nc1ccnc(Nc2ccc(C#N)cc2)n1`, the CC50 in data set [1] amounted to 10100 nM. In addition, the concentration for a half-maximal effect (EC50) in data set [2] came out at 1 nM; in data set [3] (setting [6]), 0.57 nM; in data set [4] (setting [6]), 39 nM. In data set [5], this molecule had a thermodynamic solubility of 8.2 µg/mL (≈ 21.6 µM).
Turning to `Cc1cn2cc(C#N)cc2c(C)c1Nc1ncnc(Nc2ccc(C#N)cc2)n1`, the CC50 in data set [1] came out at 16000 nM. Also, the EC50 in data set [2] came out at 0.52 nM; in data set [3] (setting [6]) it was 7.1 nM; in data set [4] (setting [6]), 32 nM. Moreover, in data set [5], the thermodynamic solubility turned out to be 33.1 µg/mL (≈ 87 µM).
For the molecule `Cc1cn2cc(C#N)cc2c(C)c1Nc1nc(Cl)nc(Nc2ccc(C#N)cc2)n1`, the half-maximal cytotoxic concentration (CC50) in data set [1] was found to be 38000 nM. The half-maximal effective concentration (EC50) was 14000 nM in data set [2], “Not Active” in data set [3] (mt2) and “Not Active” in data set [4] (mt2).
Consider `Cc1c(Nc2nc(Nc3ccc(C#N)cc3)nc(OCCCN3CCOCC3)n2)ccn2cc(C#N)cc12`, for which the cytotoxic concentration (CC50) in data set [1] is 10000 nM. In addition, the EC50 in data set [2] was 1900 nM; in data set [3] (mt2), “Not Active”; in data set [4] (mt2), “Not Active”.
As to `N#Cc1ccc(Nc2nccc(Nc3cc4cc(C#N)cn4cc3F)n2)cc1`, the 50% cytotoxic concentration (CC50) in data set [1] came out at 76000 nM. The concentration for a half-maximal effect (EC50) in data set [2] worked out at 200 nM; in data set [3] (setting [6]), 1600 nM; in data set [4] (setting [6]) it was 4600 nM.
Turning to `N#Cc1ccc(Nc2nc(Nc3ccc4cc(C#N)ccc4c3)nc(OCCCN3CCOCC3)n2)cc1`, the CC50 in data set [1] amounted to 1200 nM. Moreover, the concentration giving a half-maximal response (EC50) in data set [2] was 120 nM; in data set [3] (mt2), “Not Active”; in data set [4] (setting [6]), 150 nM.
Consider `N#Cc1ccc(Nc2nc(Nc3ccc4cc(C#N)ccc4c3F)nc(OCCCN3CCOCC3)n2)cc1`, for which the CC50 in data set [1] came to 3800 nM. Besides, the EC50 in data set [2] stood at 36 nM; in data set [3] (setting [6]), 160 nM; in data set [4] (setting [6]), 180 nM.
For `Cc1c(Nc2ccnc(Nc3ccc(C#N)cc3)n2)ccn2cc(C#N)cc12`, the 50% cytotoxic concentration (CC50) in data set [1] is greater than 100000 nM. In addition, the EC50 in data set [2] was 1.4 nM; in data set [3] (setting [6]), 26 nM; in data set [4] (setting [6]), 170 nM.
Take `Cc1cc2cc(C#N)ccc2c(C)c1Nc1ncnc(Nc2ccc(C#N)cc2)n1`: in data set [1], the CC50 turned out to be 9500 nM. Moreover, the results for the half-maximal effective concentration (EC50) in data set [2], in data set [3] (setting [6]) and in data set [4] (setting [6]) were 1.1 nM, 1.3 nM and 7 nM, respectively. Besides, in data set [5], the solubility (thermodynamic) came out at 28.7 µg/mL (≈ 73.3 µM).
Regarding `Cc1cc2cc(C#N)ccc2c(C)c1Nc1ccnc(Nc2ccc(C#N)cc2)n1`, in data set [1], the CC50 was 7800 nM. Besides, the concentration giving a half-maximal response (EC50) in data set [2] is 2.9 nM; in data set [3] (setting [6]) it was 2.2 nM; in data set [4] (setting [6]) it was 6.9 nM. Further, the thermodynamic solubility in data set [5] was 12.2 µg/mL (≈ 31.2 µM).
Turning to `N#Cc1ccc(Nc2nccc(Nc3c(F)cn4cc(C#N)cc4c3F)n2)cc1`, the CC50 in data set [1] was found to be 1000 nM. The EC50 in data set [2] is 1.4 nM; in data set [3] (setting [6]), 98 nM; in data set [4] (mt2) it was “Not Active”.
Take `Cc1c(Nc2nc(Nc3ccc(C#N)cc3)nc(OCCCN3CCOCC3)n2)ccc2cc(C#N)ccc12`: the half-maximal cytotoxic concentration (CC50) in data set [1] was 5900 nM. The EC50 in data set [2] was found to be 21 nM; in data set [3] (setting [6]) it was 58 nM; in data set [4] (setting [6]) it was 98 nM.
For `Cc1cc2cc(C#N)ccc2c(C)c1Nc1nc(Nc2ccc(C#N)cc2)nc(OCCCN2CCOCC2)n1` the same measures were 17000 nM, 17 nM, 36 nM and 16 nM.
